Laboratory results: ChEMBL document CHEMBL4118144, “Design, Synthesis, and Testing of Potent, Selective Hepsin Inhibitors via Application of an Automated Closed-Loop Optimization Platform” (J Med Chem, 2018)
Active and inactive are the calls of the source. The calls are words filed in the database; no cut-off is given here.

Tests used:
[1] = target: Prothrombin (Homo sapiens) (UniProt P00734); experiment: Inhibition of human thrombin using Z-Gly-Pro-Arg-AMC as substrate at 10 uM after 60 mins by fluorescence spectrophotometric method relative to control
Procedure, shortened: (§1)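 Panel of ten serine proteases; percent inhibition read at compound concentrations of 1 µM and 10 µM, each value the mean of 2 experiments.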

Serine protease hepsin [2] = target: Serine protease hepsin (Homo sapiens, UniProt P05981, D161E/R162K); experiment: Inhibition of recombinant C-terminal His10-tagged human Hepsin (R45 to […] residues) D161E/ R162K double mutant expressed in mouse NS0 cells using Boc-QRR-AMC as substrate after 15 mins by automated fluorescence assay
Procedure, shortened: (§2)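 On-line assay integrated with the flow-synthesis platform: a 20 µL aliquot of each product solution captured automatically, HPLC-purified, then diluted and assayed.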

[3] = Chromatographic hydrophobicity index, log D of the compound at pH 7 by HPLC/UV analysis; format: physicochemical; conditions: buffer
HepG2 = experiment: Cytotoxicity against human HepG2 cells assessed as reduction in cell viability after 48 hrs by CellTiter-Blue/CytoTox-ONE-based assay; conditions: HepG2, 48 h
Procedure, shortened: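 Human Hep-G2 cells were exposed to compound at concentrations up to 10 µM. The value is reported as viable-50 (µM), the concentration at which 50% of cells remain viable.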

[4] = target: Dipeptidyl peptidase 4 (Homo sapiens) (UniProt P27487); experiment: Inhibition of recombinant full length human dipeptidyl peptidase 4 using GP-AMC as substrate at 10 uM after 10 mins by fluorescence spectrophotometric method relative to control; procedure, shortened: as §1
[5] = target: Plasma kallikrein (Homo sapiens) (UniProt P03952); experiment: Inhibition of human plasma kallikrein using H-D-Pro-Phe-Arg-pNA as substrate at 1 uM after 30 mins by spectrophotometric method relative to control; procedure, shortened: as §1
[6] = target: T1, Hepatocyte growth factor activator serine protease (Homo sapiens) (UniProt Q04756); experiment: Inhibition of C-terminal 10-His tagged recombinant human HGFA (Gln36 to Ser655 residues) expressed in mouse […] cells 10 uM after 15 mins by fluorescence assay relative to control; format: cell-based
T1 sequence (whole entry): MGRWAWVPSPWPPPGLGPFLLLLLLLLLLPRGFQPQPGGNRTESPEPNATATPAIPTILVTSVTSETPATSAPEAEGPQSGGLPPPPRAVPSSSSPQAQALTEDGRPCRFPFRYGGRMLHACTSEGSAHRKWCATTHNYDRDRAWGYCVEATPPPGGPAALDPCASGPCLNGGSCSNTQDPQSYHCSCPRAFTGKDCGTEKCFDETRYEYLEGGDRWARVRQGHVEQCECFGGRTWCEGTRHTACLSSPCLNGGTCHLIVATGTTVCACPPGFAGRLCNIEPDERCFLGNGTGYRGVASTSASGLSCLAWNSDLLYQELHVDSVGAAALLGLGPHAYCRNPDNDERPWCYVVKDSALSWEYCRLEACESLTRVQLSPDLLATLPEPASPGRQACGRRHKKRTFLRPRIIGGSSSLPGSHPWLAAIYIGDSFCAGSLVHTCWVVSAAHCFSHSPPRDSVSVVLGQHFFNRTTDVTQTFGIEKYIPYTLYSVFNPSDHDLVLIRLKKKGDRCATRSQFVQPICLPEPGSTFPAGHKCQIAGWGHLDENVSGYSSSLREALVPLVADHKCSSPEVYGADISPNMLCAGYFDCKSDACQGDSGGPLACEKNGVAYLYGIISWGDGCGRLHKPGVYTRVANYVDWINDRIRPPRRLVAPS

[7] = target: Urokinase-type plasminogen activator (Homo sapiens, UniProt P00749); experiment: Inhibition of recombinant C-terminal His10-tagged human uPA (M1 to L431 residues) expressed in mouse NS0 cells using Z-GGR-AMC as substrate after 15 mins by automated fluorescence assay; procedure, shortened: as §2
[8] = target: T2, Suppressor of tumorigenicity 14 protein (Homo sapiens) (UniProt Q9Y5Y6); experiment: Inhibition of matriptase (unknown origin) using BOC-QAR-AMC as substrate at 1 uM after 15 mins by fluorescence assay relative to control; procedure, shortened: as §1
T2 sequence (whole entry): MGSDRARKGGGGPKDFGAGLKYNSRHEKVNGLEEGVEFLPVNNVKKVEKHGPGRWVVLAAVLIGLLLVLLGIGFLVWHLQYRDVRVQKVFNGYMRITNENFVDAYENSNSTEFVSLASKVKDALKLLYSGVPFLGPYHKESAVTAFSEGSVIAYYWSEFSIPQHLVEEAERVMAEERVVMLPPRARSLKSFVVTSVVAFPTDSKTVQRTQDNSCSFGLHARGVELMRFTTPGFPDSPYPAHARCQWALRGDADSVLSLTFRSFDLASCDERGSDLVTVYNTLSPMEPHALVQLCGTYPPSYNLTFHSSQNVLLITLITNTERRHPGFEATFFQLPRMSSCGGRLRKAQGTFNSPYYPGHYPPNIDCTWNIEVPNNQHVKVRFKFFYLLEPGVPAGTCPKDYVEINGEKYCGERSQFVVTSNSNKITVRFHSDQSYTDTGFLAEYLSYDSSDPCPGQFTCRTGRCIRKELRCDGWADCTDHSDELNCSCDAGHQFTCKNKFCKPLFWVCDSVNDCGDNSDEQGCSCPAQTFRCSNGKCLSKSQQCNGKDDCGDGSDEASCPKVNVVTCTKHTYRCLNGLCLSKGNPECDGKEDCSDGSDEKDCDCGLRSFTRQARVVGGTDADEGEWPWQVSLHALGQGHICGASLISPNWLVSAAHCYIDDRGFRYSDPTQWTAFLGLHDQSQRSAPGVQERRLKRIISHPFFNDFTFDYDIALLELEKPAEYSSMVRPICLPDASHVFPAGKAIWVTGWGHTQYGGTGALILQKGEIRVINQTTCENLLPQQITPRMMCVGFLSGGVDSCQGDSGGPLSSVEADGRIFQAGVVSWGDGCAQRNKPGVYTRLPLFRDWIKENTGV

[9] = system: Serine protease hepsin (Homo sapiens), P05981 [D161E,R162K]; experiment: Inhibition of recombinant C-terminal His10-tagged human Hepsin (R45 to […] residues) D161E/ R162K double mutant expressed in mouse NS0 cells assessed as decrease in HGF beta chain formation at 1 uM incubated for 30 mins in presence of recombinant human pro-HGF by immunoblot method; format: cell-based
Procedure, shortened: (§3)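 Recombinant human Pro-HGF incubated with recombinant human hepsin plus inhibitor at 37°C for 30 min; processing analysed by immunoblot with an antibody recognizing Pro-HGF and the α and β chains.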

[10] = system: Serine protease hepsin (Homo sapiens), P05981 [D161E,R162K]; experiment: Inhibition of recombinant C-terminal His10-tagged human Hepsin (R45 to […] residues) D161E/ R162K double mutant expressed in mouse NS0 cells assessed as decrease in HGF alpha chain formation at 1 uM incubated for 30 mins in presence of recombinant human pro-HGF by immunoblot method; format: cell-based; procedure, shortened: as §3
Serine protease hepsin [11] = target: Serine protease hepsin (Homo sapiens, UniProt P05981); experiment: Inhibition of hepsin-mediated conversion of Pro-HGF into active form in human HCC1937 cells assessed as decrease in MET phosphorylation at 1 uM preincubated for 30 mins followed by recombinant human pro-HGF addition measured after 30 mins by immunoblot method; format: cell-based
Procedure, shortened: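 Hs578T or HCC1937 breast cells incubated with DMSO or inhibitor, then 50 ng/mL recombinant human Pro-HGF added; MET pathway activation (phospho-MET) assessed by immunoblotting.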

Sequence of Plasma kallikrein (Homo sapiens) (P03952 20-390 limits assumed): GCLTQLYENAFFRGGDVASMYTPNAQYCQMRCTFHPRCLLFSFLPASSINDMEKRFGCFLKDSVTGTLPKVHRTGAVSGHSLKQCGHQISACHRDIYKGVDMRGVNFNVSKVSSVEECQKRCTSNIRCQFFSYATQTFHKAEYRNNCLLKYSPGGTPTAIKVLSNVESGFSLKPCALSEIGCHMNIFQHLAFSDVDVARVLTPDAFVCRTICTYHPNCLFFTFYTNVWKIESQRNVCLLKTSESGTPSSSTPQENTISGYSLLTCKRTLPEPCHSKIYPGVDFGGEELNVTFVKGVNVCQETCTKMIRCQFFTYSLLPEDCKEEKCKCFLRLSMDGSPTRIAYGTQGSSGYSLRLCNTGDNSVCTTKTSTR
Sequence of Plasma kallikrein (Homo sapiens) (P03952 391-638 limits assumed): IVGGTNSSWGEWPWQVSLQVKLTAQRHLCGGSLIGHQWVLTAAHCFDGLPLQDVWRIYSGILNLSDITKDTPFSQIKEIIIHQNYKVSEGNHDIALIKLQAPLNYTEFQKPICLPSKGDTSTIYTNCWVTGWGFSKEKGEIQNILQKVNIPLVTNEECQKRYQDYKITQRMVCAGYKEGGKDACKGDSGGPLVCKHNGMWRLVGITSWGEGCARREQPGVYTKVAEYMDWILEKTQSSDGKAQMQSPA
Sequence of Dipeptidyl peptidase 4 (Homo sapiens) (P27487 whole entry, looked up): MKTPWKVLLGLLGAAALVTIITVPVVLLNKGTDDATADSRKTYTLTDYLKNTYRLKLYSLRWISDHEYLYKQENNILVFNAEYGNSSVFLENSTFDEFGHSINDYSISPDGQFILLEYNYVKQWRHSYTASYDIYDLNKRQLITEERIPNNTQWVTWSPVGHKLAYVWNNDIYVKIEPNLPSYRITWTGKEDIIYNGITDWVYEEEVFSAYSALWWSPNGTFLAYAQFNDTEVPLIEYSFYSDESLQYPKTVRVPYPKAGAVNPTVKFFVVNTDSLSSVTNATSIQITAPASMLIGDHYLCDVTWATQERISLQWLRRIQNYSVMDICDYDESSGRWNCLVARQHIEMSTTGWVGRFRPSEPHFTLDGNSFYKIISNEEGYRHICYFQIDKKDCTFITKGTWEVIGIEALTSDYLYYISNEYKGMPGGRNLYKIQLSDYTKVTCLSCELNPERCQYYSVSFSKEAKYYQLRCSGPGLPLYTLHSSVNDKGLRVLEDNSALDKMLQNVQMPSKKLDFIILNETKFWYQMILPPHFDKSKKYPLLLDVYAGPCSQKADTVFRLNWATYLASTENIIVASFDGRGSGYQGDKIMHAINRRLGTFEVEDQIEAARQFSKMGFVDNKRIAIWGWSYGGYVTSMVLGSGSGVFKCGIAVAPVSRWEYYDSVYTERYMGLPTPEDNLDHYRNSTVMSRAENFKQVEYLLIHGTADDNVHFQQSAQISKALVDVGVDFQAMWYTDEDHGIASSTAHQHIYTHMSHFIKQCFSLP
Sequence of Serine protease hepsin (Homo sapiens), P05981 [D161E,R162K] (P05981 whole entry D161E/R162K): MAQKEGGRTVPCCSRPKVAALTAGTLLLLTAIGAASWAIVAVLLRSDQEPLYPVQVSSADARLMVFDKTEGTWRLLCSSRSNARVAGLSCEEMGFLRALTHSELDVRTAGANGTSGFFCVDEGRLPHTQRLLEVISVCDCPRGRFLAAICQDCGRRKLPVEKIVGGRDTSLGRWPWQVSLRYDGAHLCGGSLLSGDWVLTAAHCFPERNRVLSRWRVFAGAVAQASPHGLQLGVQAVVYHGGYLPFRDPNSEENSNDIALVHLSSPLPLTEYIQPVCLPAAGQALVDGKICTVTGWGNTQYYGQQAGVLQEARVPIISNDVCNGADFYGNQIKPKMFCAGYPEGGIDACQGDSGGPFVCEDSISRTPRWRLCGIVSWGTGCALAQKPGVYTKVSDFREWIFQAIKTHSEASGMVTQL
Sequence of Serine protease hepsin (Homo sapiens, UniProt P05981) (P05981 1-162 limits assumed): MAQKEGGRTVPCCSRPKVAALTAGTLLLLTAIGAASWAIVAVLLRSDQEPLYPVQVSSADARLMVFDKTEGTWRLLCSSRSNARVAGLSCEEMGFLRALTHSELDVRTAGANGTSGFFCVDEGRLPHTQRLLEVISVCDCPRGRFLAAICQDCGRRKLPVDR
Sequence of Serine protease hepsin (Homo sapiens, UniProt P05981) (P05981 163-417 limits assumed): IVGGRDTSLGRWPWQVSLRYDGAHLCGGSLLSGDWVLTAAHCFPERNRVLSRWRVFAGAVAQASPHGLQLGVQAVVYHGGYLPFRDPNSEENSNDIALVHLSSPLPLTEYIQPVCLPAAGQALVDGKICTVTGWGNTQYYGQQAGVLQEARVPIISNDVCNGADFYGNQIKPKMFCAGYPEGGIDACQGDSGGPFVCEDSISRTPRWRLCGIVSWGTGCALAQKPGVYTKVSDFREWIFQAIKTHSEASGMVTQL

Row | SMILES | inhibition [1] [%] | IC50 (Serine protease hepsin [2]) [µM] | chromatographic logD [3] | IC50 (HepG2) [µM] | inhibition [4] [%] | inhibition [5] [%] | inhibition [6] [%] | IC50 [7] [µM] | inhibition [8] [%] | inhibition [9] | inhibition [10] | inhibition (Serine protease hepsin [11])
1 | Cc1ccc(S(=O)(=O)N[C@@H](C(=O)Nc2ccc(C(=N)N)cc2)C2CCCCC2)cc1 | 12 | 0.033 | 1.3 | > 10 | < 10 | < 10 | 22 | 4.4 | < 10 | – | – | –
2 | Cc1ccc(S(=O)(=O)N[C@@H](C(=O)Nc2ccc(C(=N)N)cc2)c2ccccc2)cc1 | 44 | – | – | > 10 | < 10 | 34 | 24 | – | < 10 | Active | Active | Active
3 | N=C(N)c1ccc(NC(=O)[C@H](NS(=O)(=O)c2ccc(F)cc2)C2CCCCC2)cc1 | 10 | 0.09 | – | > 10 | < 10 | 12 | 24 | > 14 | < 10 | – | – | –
